Test results reported in article PMC8994735 (Targeted Oncology, 2021).
“Also recorded” adds a separate entry of the source. Where two headings read alike, the source gives them in different places.

Columns and labels:
[1] = test system: patients from the United States / Western patients; settings: cited from earlier work
[2] = test system: East Asian patients with advanced nonhematologic malignancies; experiment: Dose-limiting toxicities and MTD/RP2D determination; assay type: in vivo, human
Summary of the method: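 Standard 3 + 3 escalation with planned levels of 2 and 4 mg once daily and 20 and 30 mg once weekly, oral, in 28-day cycles; intermediate doses and expansion to 12 patients were permitted. DLTs were assessed in cycle 1 and covered grade ≥ 3 nonhematologic toxicity (with specified exceptions), defined hematologic events, and < 75% of planned doses given. Evaluable patients received ≥ 75% of planned doses (21 once daily, three once weekly).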

[3] = test system: nonhematologic malignancies/solid tumors, endometrial cancer; settings: phase 2 study in endometrial cancer; single-agent 30 mg QW; cited from earlier work
[4] = test system: Western patients; settings: cited from earlier work
[5] = Plasma pharmacokinetics; assay type: in vivo, human; settings: for AUC / Cmax / half-life / Tmax: human, oral; for Cmax: Mean Cmax
[6] = test system: advanced nonhematologic malignancies; experiment: Antitumor activity: disease response by RECIST v1.1; assay type: in vivo, human
Summary of the method: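 Oral dosing once daily (2, 3 or 4 mg) or once weekly (20 or 30 mg) in 28-day cycles. Treatment lasted up to 12 months or until progression, unacceptable toxicity or consent withdrawal. Response was assessed by RECIST v1.1 in the safety analysis set (patients receiving ≥ 1 dose). Analysis was descriptive, with no formal hypothesis testing.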

Structure (SMILES): CC(C)n1nc(-c2ccc3oc(N)nc3c2)c2c(N)ncnc21 [sapanisertib]
- Incidence of stomatitis ([1]; 20 or 30 mg QW): 10%
- Incidence of stomatitis ([1]; sapanisertib 2–7 mg QD): 35%
- Incidence of stomatitis ([1]; sapanisertib 3 or 4 mg QD): 18%
- Incidence of stomatitis ([1]; sapanisertib 7–40 mg QW): 30%
- DLT of grade 3 stomatitis ([2]; 4 mg QD cohort): 2 n
- Dose-limiting toxicities (patients experiencing DLTs) ([2]; 4 mg QD cohort, cycle 1): three
- DLTs ([2]; 20 mg QW dose level): no patients experienced DLTs
- DLTs ([2]; 30 mg QW dose level): no patients experienced DLTs
- Maximum tolerated dose (MTD) ([2]; QD dosing, East Asian patients): 3 mg
- Recommended phase 2 dose (RP2D) ([2]; QD dosing, East Asian patients): 3 mg
- Recommended phase 2 dose (RP2D) ([2]; QW dosing, East Asian patients): 30 mg
- Pre-defined futility threshold [3]: did not meet a pre-defined futility threshold
- RP2D in Western patients ([4]; QD, Western patient populations): 4 mg
- Lowest RP2D in previous studies in Western patients ([4]; QD): 4 mg
- Lowest RP2D in previous studies in Western patients ([4]; QW): 30 mg
- Accumulation in plasma ([5]; QD or QW, any dose level): did not accumulate in plasma to any appreciable extent
- Dose dependence of plasma exposure (AUC and Cmax) ([5]; across all doses): increased linearly across all doses; also recorded: generally linear, dose-dependent
- Time at which peak plasma concentrations were achieved post-dose ([5]; cycle 1 day 1, single dose, both QD and QW arm): 0.5 to 2.0 h
- Geometric mean accumulation ratio of AUC168 ([5]; cycle 1 day 15, 20 mg QW): 1.14
- Geometric mean accumulation ratio of Cmax ([5]; cycle 1 day 15, 20 mg QW): 0.72
- Geometric mean accumulation ratio of AUC168 ([5]; cycle 1 day 15, 30 mg QW): 1.47
- Geometric mean accumulation ratio of Cmax ([5]; cycle 1 day 15, 30 mg QW): 1.36
- Time at which peak plasma concentrations were achieved post-dose ([5]; cycle 1 day 15, QD arm): 0.5 to 3.0 h
- Time at which peak plasma concentrations were achieved post-dose ([5]; cycle 1 day 15, QW arm): 0.5 to 4.1 h
- Geometric mean accumulation ratio of Cmax ([5]; cycle 1 day 15, across all QD dose levels): 0.93–1.30
- AUC ([5]; plasma, Mean AUC24, cycle 1 day 15, QD dosing): 237 to 366 ng·h/mL
- AUC ([5]; plasma, Mean AUC from 0–24 h (AUC24), cycle 1 day 1, across QD doses): 138 to 315 ng·h/mL
- Cmax ([5]; plasma, cycle 1 day 1, across all QD doses): 23.9 to 56.9 ng/mL
- Cmax ([5]; plasma, cycle 1 day 15, across all QD doses): 33.4 to 57.2 ng/mL
- half-life ([5]; plasma, Mean plasma elimination half-life, cycle 1 day 1, across all QD doses): 6 to 6.8 h
- half-life ([5]; plasma, Mean plasma elimination half-life, cycle 1 day 15, across all QD doses): 5.24 to 9.2 h
- Tmax ([5]; plasma, Median Tmax, cycle 1 day 1, across all QD doses): 0.5 to 1 h
- Tmax ([5]; plasma, Median Tmax, cycle 1 day 15, across all QD doses): 1 to 1.5 h
- half-life ([5]; plasma, T1/2, overall, as summarised in the abstract): 5.9 to 7.6 h
- Tmax ([5]; plasma, Tmax, across all doses in both arms): 0.5 to 2.6 h
- Cmax, mean (sd) ([5]; plasma, cycle 1 day 15, QW dose escalation 20 mg, n 3): 207.5 ng/mL
- Best overall response of progressive disease ([6]; QD arm): 45%
- Clinical benefit rate (CR, PR, or SD of any duration) ([6]; QD arm): 45%
- Discontinuation due to progressive disease ([6]; QD arm): 64%
- Best overall response of progressive disease ([6]; QW arm): 33%
- Clinical benefit rate (CR, PR, or SD of any duration) ([6]; QW arm): 67%
- Discontinuation due to progressive disease ([6]; QW arm): 67%
- Patients with stable disease for ≥ 6 months ([6]; all cohorts): Three
- Complete response (CR) or partial response (PR) ([6]; either treatment arm): No patients
- Anti-tumor effect ([6]; heavily pretreated patients, across dosing schedules): Moderate anti-tumor effects and a favorable safety profile were observed with sapanisertib in this heavily pretreated patient population
